From ChEMBL document CHEMBL1130173, “A model for binding of structurally diverse natural product inhibitors of protein phosphatases PP1 and PP2A” (J Med Chem, 1997)
*1 amine or outer side, *2 acyl side, *3 side chain or, on linkers, in order; H or OH if unused. Where a SMILES comes first, the peptide text is derived from it. Bridges are numbered along the chain shown (N, C = ends). [ ]: non-standard residue; d: D form. Adda = CO[C@@H](Cc1ccccc1)[C@@H](C)/C=C(C)/C=C/[C@H](N[*:1])[C@H](C)C(=O)[*:2]; dAsp(3S-Me) = C[C@H](C(=O)[*:3])[C@@H](N[*:1])C(=O)[*:2]; d(γGlu) = O=C(O)[C@@H](CCC(=O)[*:2])N[*:1]; NMeDha = C=C(NC)C(=O)O

Assays:
[1] = molecular target: T1, Serine-threonine protein phosphatase 2A regulatory subunit (Gallus gallus, UniProt Q8AWE3); test: (§1) Observed inhibition activity of the compounds against protein phosphatases 2A (PP2A)
T1 sequence (Q8AWE3 whole entry): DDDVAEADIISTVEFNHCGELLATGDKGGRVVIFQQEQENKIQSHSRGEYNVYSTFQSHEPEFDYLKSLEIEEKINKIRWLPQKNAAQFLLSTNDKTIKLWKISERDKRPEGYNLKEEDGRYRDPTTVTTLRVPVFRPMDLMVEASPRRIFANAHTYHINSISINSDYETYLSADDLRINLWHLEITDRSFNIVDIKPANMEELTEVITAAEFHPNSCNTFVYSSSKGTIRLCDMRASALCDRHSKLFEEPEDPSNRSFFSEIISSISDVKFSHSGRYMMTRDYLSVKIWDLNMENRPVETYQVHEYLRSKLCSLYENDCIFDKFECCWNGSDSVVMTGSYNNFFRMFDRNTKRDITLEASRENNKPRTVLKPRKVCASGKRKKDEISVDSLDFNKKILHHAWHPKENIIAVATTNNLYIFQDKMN
How it was run: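 Commercial PP2A (e.g. 3 mU) in MOPS/2-mercaptoethanol/MgCl2/albumin dilution buffer. Preincubated 10 min with inhibitor at pH 8.0 Tris-HCl. Reaction started with KR-pT-IRR phosphopeptide (0.2 mM stock), 60 min at 22 °C. Released phosphate measured by malachite green at 650 nm after 20 min development; IC50 from inhibition curves.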

[2] = molecular target: T2, Serine/threonine-protein phosphatase 2A 55 kDa regulatory subunit B alpha isoform (Homo sapiens, UniProt P63151); test: as §1
T2 sequence (P63151 whole entry): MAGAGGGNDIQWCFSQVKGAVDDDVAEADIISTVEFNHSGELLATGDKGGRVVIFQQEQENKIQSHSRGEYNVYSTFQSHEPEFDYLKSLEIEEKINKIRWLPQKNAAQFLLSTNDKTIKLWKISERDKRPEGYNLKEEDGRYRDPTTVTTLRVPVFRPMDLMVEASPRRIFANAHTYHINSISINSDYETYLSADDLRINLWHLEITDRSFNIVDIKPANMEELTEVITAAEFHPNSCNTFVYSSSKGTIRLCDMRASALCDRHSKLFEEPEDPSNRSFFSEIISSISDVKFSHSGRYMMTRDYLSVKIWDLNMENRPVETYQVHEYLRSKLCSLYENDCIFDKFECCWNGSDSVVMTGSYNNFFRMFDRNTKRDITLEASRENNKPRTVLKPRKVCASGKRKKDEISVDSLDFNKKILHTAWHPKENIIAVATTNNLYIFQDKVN

[3] = molecular target: T1, Serine-threonine protein phosphatase 2A regulatory subunit; test: Observed inhibition activity against protein phosphatase 2A (PP2A)
[4] = molecular target: T1, Serine-threonine protein phosphatase 2A regulatory subunit; test: Inhibition activity against protein phosphatase 2A (PP2A), activity taken from literature

Row | Structure (SMILES) | IC50 [1] [nM] | IC50 [3] [nM] | IC50 [4] [nM] | also measured
1 | COC[C@@H]([C@H](O)[C@H](O)C(=O)NCC[C@H](C)c1nc(/C=C/C[C@@H]2O[C@]3(C[C@@H](O)[C@@H]2C)O[C@H]([C@H](C[C@H](O)[C@H](C)[C@H](O)[C@H](C)/C=C(C)/C(C)=C/C=C/C(C)=C\C#N)OC)[C@H](OP(=O)(O)O)C3(C)C)co1)N(C)C [CALYCULIN A] | 7.3 | – | – | –
2 | C=C1C(=O)N[C@H](C)C(=O)N[C@@H](CC(C)C)C(=O)N[C@@H](C(=O)O)[C@H](C)C(=O)N[C@@H](CCCNC(=N)N)C(=O)N[C@@H](/C=C/C(C)=C/[C@H](C)[C@H](Cc2ccccc2)OC)[C@H](C)C(=O)N[C@@H](C(=O)O)CCC(=O)N1C [MICROCYSTIN-LR] (R[Adda][d(γGlu)][NMeDha][dA]L[dAsp(3S-Me)]-OH; lactam N-7) | – | – | – | IC50 [2]: 0.065 nM
3 | COC([C@H](OC(=O)C[C@@H](O)C1=C(C)C(=O)OC1=O)C(C)C)[C@H](O)CC(=O)[C@@H](C)[C@@H](O)CC[C@@H](C)[C@@H]1O[C@]2(CC[C@@H](C)[C@H](CC[C@H](C)C(C)=O)O2)CC[C@@H]1C (single isomer, unassigned) [TAUTOMYCIN] | 10 | – | – | –
4 | CC=C1C(=O)N[C@@H](C(=O)O)[C@H](C)C(=O)N[C@@H](CCCNC(=N)N)C(=O)N[C@@H](/C=C/C(C)=C/[C@H](C)[C@H](Cc2ccccc2)OC)[C@H](C)C(=O)N[C@@H](C(=O)O)CCC(=O)N1C | – | 0.2 | 1 | –
5 | C=C1[C@@H](O)[C@@H]2O[C@]3(CC[C@H](/C=C/[C@@H](C)[C@@H]4CC(C)=C[C@@]5(O[C@H](C[C@@](C)(O)C(=O)O)CC[C@H]5O)O4)O3)CC[C@H]2O[C@@H]1[C@@H](O)C[C@H](C)[C@H]1O[C@@]2(CCCCO2)CC[C@H]1C [OKADAIC ACID] | – | 0.45 | 1 | –
6 | COC[C@@H]([C@H](O)[C@H](O)C(=O)N[C@H](C)C[C@H](C)c1nc(/C=C/C[C@@H]2O[C@]3(C[C@@H](O)[C@@H]2C)O[C@H]([C@H](C[C@H](O)[C@H](C)[C@H](O)[C@H](C)/C=C(C)/C(C)=C/C=C/C(C)=C\C#N)OC)[C@H](OP(=O)(O)O)C3(C)C)co1)N(C)C [CALYCULIN] | 9.71 | – | – | –
